# Measured values of several laboratories.
# Protocols differ between the studies behind these lines.
SMILES,tested on,test,test system,conditions,quantity,result
CCCCCCCCCCCCCCCCCCOc1ccccc1CC(=O)OCC[N+]1(C)CCCCC1,NCI-H522,"cell growth or viability, SRB",,10 µM,inhibition,66.7%
CCCCCCCCCCC1NCCc2cc(O)c(O)cc21 (stereo not shown),,ABTS scavenging,,"10 min, dark",IC50,69.9 µM
C[C@@H]1[C@H](O)[C@@H](C)/C=C/C=C/C=C/C=C/C=C/C=C/C=C/[C@H](O[C@@H]2O[C@H](C)[C@@H](O)[C@H](N)[C@@H]2O)C[C@@H]2O[C@](O)(C[C@@H](O)C[C@@H](O)[C@H](O)CC[C@@H](O)C[C@@H](O)CC(=O)O[C@H]1C)C[C@H](O)[C@H]2C(=O)O,Leishmania donovani,"parasite growth, imaging",THP-1,"20 nM, intracellular, amastigote",inhibition,7%
O=C1O[C@H]([C@@H](O)CO)C(O)=C1O,,"ABTS scavenging, absorbance",,dark,IC50,5.42 µg/mL
COc1cccc(C2NCCc3cc(O)c(O)cc32)c1O (stereo not shown),,ABTS scavenging,,"10 min, dark",IC50,8.51 µM
CCCCCCCCCCCCCCCCCCOc1cccc(CC(=O)OCC[N+](C)(C)C)c1,NCI-H522,"cell growth or viability, SRB",,10 µM,inhibition,13.3%
COc1cc(C2NCCc3cc(O)c(O)cc32)ccc1O (stereo not shown),,ABTS scavenging,,"10 min, dark",IC50,14 µM
CCCCCCCCCCCCCCCCOP(=O)([O-])OCC[N+](C)(C)C,Leishmania donovani,parasite growth,THP-1,"40 µM, intracellular, amastigote",inhibition,100%
Oc1cc2c(cc1O)C(Cc1ccccc1)NCC2 (stereo not shown),,ABTS scavenging,,"10 min, dark",IC50,8.14 µM
O=C1O[C@H]([C@@H](O)CO)C(O)=C1O,,ABTS scavenging,,20 min,IC50,54.5 µg/mL
c1ccc(Oc2ccc(Nc3c4c(nc5ccccc35)CCC4)cc2)cc1,Leishmania donovani,"parasite growth, resazurin",,promastigote,IC50,0.6 µM
CN1CCN(S(=O)(=O)c2ccc(-c3ccc4nncc(Nc5ncc(Cl)cn5)c4c3)cc2)CC1,Leishmania donovani,parasite growth,,"intracellular, amastigote",EC50,0.035 µg/mL
CCOc1ccc(Nc2c3c(nc4ccccc24)CCC3)cc1,Leishmania donovani,parasite growth,THP-1,"intracellular, amastigote",IC50,0.592 µM
O=C1O[C@H]([C@@H](O)CO)C(O)=C1O,,ABTS scavenging,,,IC50,4.24 µg/mL
CCCCCCCCC1NCCc2cc(O)c(O)cc21 (stereo not shown),,ABTS scavenging,,"10 min, dark",IC50,47.5 µM
c1ccc(-c2ccc3c(c2)NC(C2Nc4cc(-c5ccccc5)ccc4O2)O3)cc1 (stereo not shown),Leishmania donovani,"parasite growth, resazurin",,"72 h, promastigote",IC50,9.21 µM
